Experiments:
[1] = molecular target: Cyclin-dependent kinase 2/cyclin E1 (Homo sapiens, UniProt P24941); test: Inhibition of CDK2/Cyclin-E (unknown origin) using maltose binding protein as substrate by HTRF assay; type: protein-complex assay
[2] = molecular target: T1, CDC7/DBF4 (Cell division cycle 7-related protein kinase/Activator of S phase kinase) (Homo sapiens, UniProt O00311); test: Inhibition of Cdc7/Dbf4 (unknown origin)-mediated phosphorylation of MCM2 by protein-A luminescent proximity homogenous assay; type: protein-complex assay
[3] = molecular target: T1, CDC7/DBF4 (Cell division cycle 7-related protein kinase/Activator of S phase kinase); test: Inhibition of Cdc7/Dbf4 in human HCT116 cells assessed as reduction of MCM2 phosphorylation after 14 hrs; type: cell-based, HCT-116
Outline: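 HCT-116 cells were exposed to inhibitor across a 22-point dose response for 14 h. They were then immunostained for phospho-serine MCM2 using an Alexa Fluor 488 secondary, with a Hoechst nuclear counterstain. The percentage of cells with phospho-MCM2 signal above a threshold was scored by high-content imaging, and IC50 values were derived from that.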

[4] = organism: Homo sapiens; test: Selectivity ratio of IC50 for CDK2/Cyclin-E (unknown origin) to IC50 for Cdc7/Dbf4 (unknown origin)
[5] = Intrinsic clearance in rat liver microsomes at 1 uM after 30 mins by reverse phase HPLC analysis in presence of NADPH; type: ADME; conditions: read-out: CLH
Outline: (§1)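 Reactions were stopped with MeCN after 0 or 30 min. Samples were analysed by reverse-phase HPLC–tandem MS to give intrinsic clearance (µl/min/mg).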

[6] = Intrinsic clearance in human liver microsomes at 1 uM after 30 mins by reverse phase HPLC analysis in presence of NADPH; type: ADME; conditions: read-out: CLH; outline: as §1
[7] = molecular target: CDC7/DBF4 (Cell division cycle 7-related protein kinase/Activator of S phase kinase) (Homo sapiens) (UniProt Q9UBU7+O00311); test: Ratio of IC50 for Cdc7/Dbf4 in human HCT116 cells to IC50 for Cdc7/Dbf4 (unknown origin); type: cell-based; conditions: HCT-116
Sequence of CDC7/DBF4 (Cell division cycle 7-related protein kinase/Activator of S phase kinase) (Homo sapiens) (O00311 whole entry, looked up): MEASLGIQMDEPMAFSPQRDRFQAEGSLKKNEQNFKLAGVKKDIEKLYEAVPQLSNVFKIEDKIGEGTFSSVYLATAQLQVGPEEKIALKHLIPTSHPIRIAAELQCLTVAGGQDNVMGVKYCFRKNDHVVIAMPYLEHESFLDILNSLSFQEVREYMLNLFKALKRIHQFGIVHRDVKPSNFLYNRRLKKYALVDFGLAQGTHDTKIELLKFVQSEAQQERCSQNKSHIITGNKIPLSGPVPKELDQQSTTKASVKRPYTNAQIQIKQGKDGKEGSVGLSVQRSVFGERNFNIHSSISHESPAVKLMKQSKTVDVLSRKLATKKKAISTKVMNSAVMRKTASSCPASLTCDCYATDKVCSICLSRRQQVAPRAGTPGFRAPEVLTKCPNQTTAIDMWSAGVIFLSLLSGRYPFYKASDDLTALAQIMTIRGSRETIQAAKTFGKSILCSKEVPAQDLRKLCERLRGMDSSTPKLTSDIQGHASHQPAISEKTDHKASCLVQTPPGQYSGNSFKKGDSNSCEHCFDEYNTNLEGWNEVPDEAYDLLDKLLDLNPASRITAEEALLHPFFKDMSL
Sequence of CDC7/DBF4 (Cell division cycle 7-related protein kinase/Activator of S phase kinase) (Homo sapiens) (Q9UBU7 whole entry, looked up): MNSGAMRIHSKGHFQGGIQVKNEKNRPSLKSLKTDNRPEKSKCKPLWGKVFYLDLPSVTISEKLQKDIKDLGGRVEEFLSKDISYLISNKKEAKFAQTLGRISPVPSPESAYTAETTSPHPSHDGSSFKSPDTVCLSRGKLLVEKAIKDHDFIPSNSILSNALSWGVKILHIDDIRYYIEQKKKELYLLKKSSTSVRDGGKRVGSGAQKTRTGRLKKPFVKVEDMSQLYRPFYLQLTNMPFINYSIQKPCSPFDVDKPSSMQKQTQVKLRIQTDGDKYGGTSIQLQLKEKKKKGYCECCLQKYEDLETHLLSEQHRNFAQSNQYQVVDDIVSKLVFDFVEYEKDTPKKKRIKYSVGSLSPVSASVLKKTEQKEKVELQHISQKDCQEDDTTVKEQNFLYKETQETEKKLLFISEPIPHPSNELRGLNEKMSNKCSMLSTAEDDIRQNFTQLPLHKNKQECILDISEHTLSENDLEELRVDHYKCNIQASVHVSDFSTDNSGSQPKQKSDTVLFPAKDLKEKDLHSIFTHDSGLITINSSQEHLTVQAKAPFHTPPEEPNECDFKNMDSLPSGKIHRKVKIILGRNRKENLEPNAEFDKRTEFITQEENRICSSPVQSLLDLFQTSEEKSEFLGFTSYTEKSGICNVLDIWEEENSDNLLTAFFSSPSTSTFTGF

T1 sequence (Q9UBU7 whole entry): as the sequence (Q9UBU7 whole entry, looked up) above
T1 sequence (O00311 whole entry): as the sequence (O00311 whole entry, looked up) above

| IC50 [1] [µM] | IC50 [2] [µM] | IC50 [3] [µM] | Ratio IC50 [4] | microsomal CLint at 1 µM [5] [µL/min/mg] | microsomal CLint at 1 µM [6] [µL/min/mg] | Ratio IC50 [7] | SMILES |
| --- | --- | --- | --- | --- | --- | --- | --- |
| > 125 | 0.451 |  |  |  |  |  | CCOC(=O)c1sc(-c2ccncc2)nc1-c1cccc(Cl)c1Cl |
| > 125 | 0.115 | > 50 |  |  |  |  | NC(=O)c1sc(-c2ccncc2)nc1O |
| > 125 | 8.98 |  |  |  |  |  | CNC(=O)c1sc(-c2ccncc2)nc1O |
| 1.2 | 0.104 |  | 11 |  |  |  | O=C1Nc2ccccc2Nc2nc(-c3ccncc3)sc21 |
| > 125 | 0.855 |  |  |  |  |  | CCOC(=O)c1sc(-c2ccncc2)nc1-c1ccc(OC)cc1Cl |
| > 125 | 24.4 |  |  |  |  |  | CN(C)C(=O)c1sc(-c2ccncc2)nc1O |
| > 125 | 38.3 |  |  |  |  |  | CCOC(=O)c1sc(-c2ccncc2)nc1NCc1ccccc1 |
| > 125 | 0.472 |  |  |  |  |  | NNC(=O)c1sc(-c2ccncc2)nc1-c1ccccc1 |
| > 125 | 0.0623 | 8.5 |  | 69 | 67 |  | NC(=O)c1sc(-c2ccnc(N)n2)nc1-c1cc(Cl)cc(Cl)c1 |
| 7.03 | 0.00604 | 1.4 |  | 140 | < 14 |  | Cc1ccc(-c2nc(-c3ccnc(N)n3)sc2C(N)=O)c(Cl)c1 |
| > 125 | > 125 |  |  |  |  |  | CCOC(=O)c1sc(-c2ccncc2)nc1-c1ccc2ccccc2c1 |
| 34.9 | 0.0184 | 2.04 |  | < 14 | < 14 |  | NC(=O)c1sc(-c2ccnc(N)n2)nc1-c1ccccc1C(F)(F)F |
| > 125 | 0.452 |  |  |  |  |  | c1ccc(-c2nc(-c3ccncc3)sc2-c2nn[nH]n2)cc1 |
| > 125 | 29.6 |  |  |  |  |  | CCOC(=O)c1sc(-c2ccsc2)nc1O |
| > 125 | 0.529 |  |  |  |  |  | CCOC(=O)c1sc(-c2ccncc2)nc1-c1ccccc1Cl |
| > 125 | 20.5 |  |  |  |  |  | CCOC(=O)c1sc(-c2ccncc2)nc1-c1ccccc1 |
| > 125 | 6.13 |  |  |  |  |  | O=C(O)c1sc(-c2ccncc2)nc1O |
| > 125 | > 125 |  |  |  |  |  | CCOC(=O)c1sc(-c2ccccn2)nc1O |
| > 125 | 0.172 |  |  |  |  |  | O=C(O)c1sc(-c2ccncc2)nc1-c1ccccc1 |
| > 125 | 7.5 |  |  |  |  |  | CCOC(=O)c1sc(-c2ccnc(CC)c2)nc1O |
| > 125 | 26.5 |  |  |  |  |  | CCOC(=O)c1sc(-c2cnccn2)nc1O |
| > 125 | 32 |  |  |  |  |  | CCOC(=O)c1sc(-c2cccnc2)nc1O |
| > 125 | 8.29 |  |  |  |  |  | CCOC(=O)c1sc(-c2ccncc2)nc1-c1cccnc1 |
| > 125 | 24 |  |  |  |  |  | CCOC(=O)c1cnc(-c2ccncc2)s1 |
| 5.71 | 0.0955 | 9.93 |  |  |  | > 100 | COc1nc(-c2ccncc2)sc1C(N)=O |

| IC50 [1] [µM] | IC50 [2] [µM] | IC50 [3] [µM] | Ratio IC50 [4] | microsomal CLint at 1 µM [5] [µL/min/mg] | microsomal CLint at 1 µM [6] [µL/min/mg] | Ratio IC50 [7] | SMILES |
| --- | --- | --- | --- | --- | --- | --- | --- |
| 0.7 | 0.0143 | 11.5 |  |  |  | > 100 | NC(=O)c1sc(-c2ccncc2)nc1-c1ccc(Cl)cc1Cl |
| > 125 | > 125 |  |  |  |  |  | CCOC(=O)c1sc(C(C)(C)C)nc1O |
| 34.2 | 0.101 | 23.6 |  |  |  | > 100 | NC(=O)c1sc(-c2ccncc2)nc1-c1ccccc1 |
| 34.8 | 0.0328 | 3.62 |  | 28 | < 14 |  | NC(=O)c1sc(-c2ccnc(N)n2)nc1-c1cc(F)ccc1F |
| 52.1 | 11.6 |  |  |  |  |  | O=C(NCc1ccccc1)c1sc(-c2ccncc2)nc1O |
| > 125 | 0.973 |  |  |  |  |  | CCOC(=O)c1sc(-c2ccncc2)nc1-c1ccc(Cl)cc1Cl |
| > 125 | 0.0415 |  |  |  |  |  | CCOC(=O)c1sc(-c2ccnc(N)n2)nc1O |
| > 125 | > 125 |  |  |  |  |  | CCOC(=O)c1sc(-c2cc(N)ncn2)nc1-c1ccccc1 |
| > 125 | > 125 |  |  |  |  |  | CCOC(=O)c1sc(-c2ccncc2)nc1Nc1ccccc1 |
| > 125 | 25.1 |  |  |  |  |  | CCOC(=O)c1sc(-c2ccncc2)nc1C |
| 18.2 | 0.0205 | 1.87 |  | 26 | 23 |  | CN(C)c1nc(-c2ccnc(N)n2)sc1C(N)=O |
| > 125 | 19.9 |  |  |  |  |  | CCOC(=O)c1sc(-c2ccnc(N)c2)nc1-c1ccccc1 |
| > 125 | > 125 |  |  |  |  |  | CCOC(=O)c1sc(-c2ccc(OC)cc2)nc1O |
| > 125 | 1.02 |  |  |  |  |  | CCOC(=O)c1sc(-c2ccncc2)nc1-c1ccc(F)cc1Cl |
| > 125 | 1.69 |  |  |  |  |  | O=C(NO)c1sc(-c2ccncc2)nc1-c1ccccc1 |
| > 125 | 10.3 |  |  |  |  |  | N#Cc1sc(-c2ccncc2)nc1-c1ccccc1 |
| > 125 | 7.35 |  |  |  |  |  | CCOC(=O)c1sc(-c2ccncc2)nc1NC |
| > 125 | 46.7 |  |  |  |  |  | CCOC(=O)c1sc(-c2ccccc2)nc1O |
| > 125 | 3.87 |  |  |  |  |  | c1ccc(-c2nc(-c3ccncc3)sc2-c2nnco2)cc1 |
| > 125 | 17.2 |  |  |  |  |  | CCOC(=O)c1sc(-c2ccncc2)nc1OC |
| > 125 | 0.669 |  |  |  |  |  | CCOC(=O)c1sc(-c2ccncc2)nc1N(C)C |
| > 125 | 4.2 |  |  |  |  |  | CCOC(=O)c1sc(-c2ccncc2)nc1N |
| > 125 | 3.22 |  |  |  |  |  | CCOC(=O)c1sc(-c2ccncc2)nc1-c1ccccc1O |
| > 125 | 0.0178 | 1.07 |  | < 14 | < 14 |  | NC(=O)c1sc(-c2ccnc(N)n2)nc1-c1ccccc1F |
